# Test results as given in publication PMC10155261 (European journal of medicinal chemistry, 2022).
# Key:
# hLPA5 [1] = target: T1, hLPA5 (Homo sapiens, UniProt Q9H1C0); assay: LPA5 TR-FRET Lance Ultra cAMP assay; format: cell-based; conditions: for fold less potent than 2: cAMP assay
# hLPA5 [2] = target: T1, hLPA5; assay: LPA5 calcium mobilization assay; format: cell-based; conditions: for IC50, nM: RH7777-hLPA5 cells, against EC80 (30 nM) of hexadecyl LPA 16:0, mean ± SEM
# Summary of the method: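 RH7777-hLPA5 cells were plated on poly-D-lysine at 20,000 cells/well in 0.2% FBS medium for 18–20 h at 37 °C. They were loaded 45 min with Calcium 5 dye in HBSS, 20 mM HEPES and 2.5 mM probenecid, pH 7.4. Eight test-compound concentrations were pre-incubated for 15 min at 37 °C, then hexadecyl LPA 16:0 EC80 (30 nM) was added at 10 s. Fluorescence (485/525 nm) was read every 1 s for 90 s. IC50 came from a three-parameter logistic fit of RFU. Duplicate determinations; two or at least three independent experiments.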
# T1 sequence (Q9H1C0 whole entry): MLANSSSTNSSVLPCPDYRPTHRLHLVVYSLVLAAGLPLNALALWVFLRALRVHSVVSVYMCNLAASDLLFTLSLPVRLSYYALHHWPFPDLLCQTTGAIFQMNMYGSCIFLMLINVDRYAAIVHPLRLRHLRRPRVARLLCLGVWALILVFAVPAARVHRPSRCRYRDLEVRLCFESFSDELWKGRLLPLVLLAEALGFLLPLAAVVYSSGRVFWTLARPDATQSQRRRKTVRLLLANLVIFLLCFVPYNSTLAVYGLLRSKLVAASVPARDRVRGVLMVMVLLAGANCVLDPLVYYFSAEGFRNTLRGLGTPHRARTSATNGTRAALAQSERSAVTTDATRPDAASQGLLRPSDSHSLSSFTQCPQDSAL
SMILES,"IC50, nM (hLPA5 [2])",further results
"COc1cc2c(C(=O)N3CCCCC3)cn(-c3ccc4ccn(C)c4c3)c(=O)c2cc1OC [Compound 58, 6,7-Dimethoxy-2-(1-methyl-1H-indol-6-yl)-4-(piperidine-1-carbonyl)isoquinolin-1(2H)-one]",,potency difference between cAMP and calcium mobilization assays (hLPA5 [1]; cAMP potency / calcium mobilization potency): 7.2 fold
"COc1cc2c(C(=O)N(C)C)cn(-c3cccc(N(C)C)c3)c(=O)c2cc1OC [Compound 10, 2-(3-(Dimethylamino)phenyl)-6,7-dimethoxy-N,N-dimethyl-1-oxo-1,2-dihydroisoquinoline-4-car-boxamide]",inactive,
"COc1cc2c(C(=O)N3CCCCC3)cn(-c3cccc(C(N)=O)c3)c(=O)c2cc1OC [Compound 50, 3-(6,7-Dimethoxy-1-oxo-4-(piperidine-1-carbonyl)isoquinolin-2(1H)-yl)benzamide]",completely inactive,
"COc1cc2c(C(=O)N3CCC(C#N)CC3)cn(-c3cccc(N(C)C)c3)c(=O)c2cc1OC [Compound 24, 1-(2-(3-(Dimethylamino)phenyl)-6,7-dimethoxy-1-oxo-1,2-dihydroisoquinoline-4-carbonyl)piper-idine-4-carbonitrile]",,IC50 (hLPA5 [1]): 2100 ± 300 nM; fold less potent than 2 (hLPA5 [1]): 4 – 10 fold
"COc1cc2c(C(=O)N3CCCC3)cn(-c3cccc(N(C)C)c3)c(=O)c2cc1OC [Compound 14, 2-(3-(Dimethylamino)phenyl)-6,7-dimethoxy-4-(pyrrolidine-1-carbonyl)isoquinolin-1(2H)-one]",inactive,
"COc1cc2c(C(=O)N3CCCCC3)cn(-c3cccc(C(=O)N(C)C)c3)c(=O)c2cc1OC [Compound 51, 3-(6,7-Dimethoxy-1-oxo-4-(piperidine-1-carbonyl)isoquinolin-2(1H)-yl)-N,N-dimethylbenzamide]",completely inactive,
"COc1cc2c(C(=O)N3CCC(F)CC3)cn(-c3ccc4occ(C)c4c3)c(=O)c2cc1OC [Compound 64, 4-(4-Fluoropiperidine-1-carbonyl)-6,7-dimethoxy-2-(3-methylbenzofuran-5-yl)isoquinolin-1(2H)-one]",,fold less potent than 3 and 66 (hLPA5 [2]; calcium assay): ~ 4 fold
"COc1cc2c(C(=O)N3CCC(F)CC3)cn(-c3cccc(N(C)C)c3)c(=O)c2cc1OC [Compound 23, 2-(3-(Dimethylamino)phenyl)-4-(4-fluoropiperidine-1-carbonyl)-6,7-dimethoxyisoquinolin-1(2H-)-one]",,fold less potent than 2 (hLPA5 [1]): 4 – 10 fold
"COc1cc2c(C(=O)N3CCC3)cn(-c3cccc(N(C)C)c3)c(=O)c2cc1OC [Compound 13, 4-(Azetidine-1-carbonyl)-2-(3-(dimethylamino)phenyl)-6,7-dimethoxyisoquinolin-1(2H)-one]",inactive,
"COc1cc2c(C(=O)N(C)Cc3ccncc3)cn(-c3cccc(N(C)C)c3)c(=O)c2cc1OC [Compound 11, 2-(3-(Dimethylamino)phenyl)-6,7-dimethoxy-N-methyl-1-oxo-N-(pyridin-4-ylmethyl)-1,2-dihydr-oisoquinoline-4-carboxamide]",inactive,

# Now from value to molecule, other results behind:
"IC50, nM (hLPA5 [2])",SMILES,further results
total loss of activity,"COc1cc2c(=O)n(-c3cccc(N(C)C)c3)cc(C(=O)N3CCC(F)CC3)c2cc1OCc1ccccn1 [Compound 45, 2-(3-(Dimethylamino)phenyl)-4-(4-fluoropiperidine-1-carbonyl)-7-methoxy-6-(pyridin-2-ylmeth-oxy)isoquinolin-1(2H)-one]",
total loss of activity,"COc1cc2c(=O)n(-c3cccc(N(C)C)c3)cc(C(=O)N3CCC(F)CC3)c2cc1OCc1cccc2ccccc12 [Compound 44, 2-(3-(Dimethylamino)phenyl)-4-(4-fluoropiperidine-1-carbonyl)-7-methoxy-6-(naphthalen-1-ylm-ethoxy)isoquinolin-1(2H)-one]",
total loss of potency,"CN(C)c1cccc(-n2cc(C(=O)N3CCC(F)CC3)c3ccccc3c2=O)c1 [Compound 34, 2-(3-(Dimethylamino)phenyl)-4-(4-fluoropiperidine-1-carbonyl)isoquinolin-1(2H)-one]",
